Measurements: ChEMBL document CHEMBL5303300, “EUbOPEN Chemogenomics Library - Multiplex” (2023)
Values joined by “and” are separate entries in the source; they are usually repeats but may differ in a detail not shown here. Equal entries are not always repeated.

Test system: Fibroblast
Assay: Multiplex assay against human fibroblast
Type: toxicity, cell-based
Settings: number of replicates 2
How it was run: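 At seeding, live cells were stained with Hoechst33342, BioTracker Green Microtubule Cytoskeleton Dye, MitoTracker Red and Annexin V Alexa Fluor 680. After compound addition they were imaged on a CQ1 microscope at 37°C and 5% CO2, and CellPathfinder machine-learning gating sorted them into Hoechst high-intensity objects or normal cells, with normal cells further split into healthy, pyknosed or fragmented nuclei and pyknosed cells into mitotic or apoptotic. Tubulin, mitochondrial-mass and membrane-permeability phenotypes are given as per cents of cells with healthy nuclei.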

[1] = 12 h, 1 µM, compound concentration 1 uM
[2] = 12 h, 10 µM, compound concentration 10 uM
[3] = 24 h, 1 µM, compound concentration 1 uM
[4] = 24 h, 10 µM, compound concentration 10 uM
[5] = 48 h, 1 µM, compound concentration 1 uM
[6] = 48 h, 10 µM, compound concentration 10 uM

With `CCn1ccc(Nc2ncc3c(n2)-c2c(nn(C)c2-c2ccc(-c4cnn(C)c4)cc2Cl)CC3)n1` the “Population Apoptotic (%)” value [1] was 36% and 33%, the “Population Fragmented Nuclei (%)” value [1] was 11% and 9% and the “Population Healthy Nuclei (%)” value [1] was 71% and 65%. For the same compound, the “Population Hoechst High Intensity Objects (%)” value [1] was 0%, the “Population Membrane Permeable-Phenotype (%)” value [1] was 8% and 7% and the “Population Mitochondria Different-Phenotype (%)” value [1] was 1% and 2%. For the same compound, the “Population Mitotic Cells (%)” value [1] was 63% and 66%, the “Population Normal (%)” value [1] was 99% and the “Population Pyknosed Nuclei (%)” value [1] was 17% and 25%. The “Population Tubulin-Different-Phenotype (%)” value [1] was 14% and 18%, the “Total Cell Count” value [1] was 258 and 213 and the “Population Apoptotic (%)” value [2] was 51% and 48%. For the same compound, the “Population Fragmented Nuclei (%)” value [2] was 11%, the “Population Healthy Nuclei (%)” value [2] was 75% and 69% and the “Population Hoechst High Intensity Objects (%)” value [2] was 0%. The “Population Membrane Permeable-Phenotype (%)” value [2] was 5% and 6%, the “Population Mitochondria Different-Phenotype (%)” value [2] was 2% and 1% and the “Population Mitotic Cells (%)” value [2] was 48% and 51%. The “Population Normal (%)” value [2] was 100%, the “Population Pyknosed Nuclei (%)” value [2] was 13% and 19% and the “Population Tubulin-Different-Phenotype (%)” value [2] was 56% and 41%. For the same compound, the “Total Cell Count” value [2] was 204 and 191, the “Population Apoptotic (%)” value [3] was 40% and 49% and the “Population Fragmented Nuclei (%)” value [3] was 10% and 7%. The “Population Healthy Nuclei (%)” value [3] was 75% and 66%, the “Population Hoechst High Intensity Objects (%)” value [3] was 0% and the “Population Membrane Permeable-Phenotype (%)” value [3] was 2% and 6%. The “Population Mitochondria Different-Phenotype (%)” value [3] was 0% and 1%, the “Population Mitotic Cells (%)” value [3] was 59% and 50% and the “Population Normal (%)” value [3] was 100% and 99%. For the same compound, the “Population Pyknosed Nuclei (%)” value [3] was 13% and 25%, the “Population Tubulin-Different-Phenotype (%)” value [3] was 7% and 8% and the “Total Cell Count” value [3] was 239 and 234. For the same compound, the “Population Apoptotic (%)” value [4] was 60% and 55%, the “Population Fragmented Nuclei (%)” value [4] was 8% and 6% and the “Population Healthy Nuclei (%)” value [4] was 78% and 77%. The “Population Hoechst High Intensity Objects (%)” value [4] was 0%, the “Population Membrane Permeable-Phenotype (%)” value [4] was 1% and 4% and the “Population Mitochondria Different-Phenotype (%)” value [4] was 1% and 2%. The “Population Mitotic Cells (%)” value [4] was 40% and 44%, the “Population Normal (%)” value [4] was 100% and 99% and the “Population Pyknosed Nuclei (%)” value [4] was 12% and 15%. The “Population Tubulin-Different-Phenotype (%)” value [4] was 62% and 39%, the “Total Cell Count” value [4] was 202 and 187 and the “Population Apoptotic (%)” value [5] was 71% and 69%. The “Population Fragmented Nuclei (%)” value [5] was 13% and 12%, the “Population Healthy Nuclei (%)” value [5] was 75% and 67% and the “Population Hoechst High Intensity Objects (%)” value [5] was 0%. For the same compound, the “Population Membrane Permeable-Phenotype (%)” value [5] was 2% and 3%, the “Population Mitochondria Different-Phenotype (%)” value [5] was 0% and the “Population Mitotic Cells (%)” value [5] was 28% and 30%. The “Population Normal (%)” value [5] was 99% and 100%, the “Population Pyknosed Nuclei (%)” value [5] was 11% and 19% and the “Population Tubulin-Different-Phenotype (%)” value [5] was 6% and 7%. For the same compound, the “Total Cell Count” value [5] was 252 and 233, the “Population Apoptotic (%)” value [6] was 84% and 82% and the “Population Fragmented Nuclei (%)” value [6] was 14% and 8%. For the same compound, the “Population Healthy Nuclei (%)” value [6] was 68% and 75%, the “Population Hoechst High Intensity Objects (%)” value [6] was 0% and the “Population Membrane Permeable-Phenotype (%)” value [6] was 2% and 3%. For the same compound, the “Population Mitochondria Different-Phenotype (%)” value [6] was 4% and 3%, the “Population Mitotic Cells (%)” value [6] was 15% and 17% and the “Population Normal (%)” value [6] was 100%. For the same compound, the “Population Pyknosed Nuclei (%)” value [6] was 16%, the “Population Tubulin-Different-Phenotype (%)” value [6] was 56% and 38% and the “Total Cell Count” value [6] was 195 and 170.
In the case of `COc1ccc(-c2cc3c(C)nc(N)nc3n([C@H]3CC[C@H](OCCO)CC3)c2=O)cn1` [PF-04691502], the “Population Apoptotic (%)” value [1] is reported as 34% and 55%, the “Population Fragmented Nuclei (%)” value [1] is reported as 15% and 13% and the “Population Healthy Nuclei (%)” value [1] is reported as 73% and 71%. The “Population Hoechst High Intensity Objects (%)” value [1] was 0%, the “Population Membrane Permeable-Phenotype (%)” value [1] was 3% and the “Population Mitochondria Different-Phenotype (%)” value [1] was 3% and 1%. For the same compound, the “Population Mitotic Cells (%)” value [1] was 65% and 45%, the “Population Normal (%)” value [1] was 100% and the “Population Pyknosed Nuclei (%)” value [1] was 10% and 15%. For the same compound, the “Population Tubulin-Different-Phenotype (%)” value [1] was 11% and 8%, the “Total Cell Count” value [1] was 270 and 253 and the “Population Apoptotic (%)” value [2] was 55% and 54%. For the same compound, the “Population Fragmented Nuclei (%)” value [2] was 29% and 27%, the “Population Healthy Nuclei (%)” value [2] was 51% and 60% and the “Population Hoechst High Intensity Objects (%)” value [2] was 1% and 0%. For the same compound, the “Population Membrane Permeable-Phenotype (%)” value [2] was 5% and 9%, the “Population Mitochondria Different-Phenotype (%)” value [2] was 3% and 1% and the “Population Mitotic Cells (%)” value [2] was 44% and 45%. For the same compound, the “Population Normal (%)” value [2] was 98% and 100%, the “Population Pyknosed Nuclei (%)” value [2] was 18% and 11% and the “Population Tubulin-Different-Phenotype (%)” value [2] was 26% and 18%. For the same compound, the “Total Cell Count” value [2] was 185 and 202, the “Population Apoptotic (%)” value [3] was 62% and 58% and the “Population Fragmented Nuclei (%)” value [3] was 7% and 9%. For the same compound, the “Population Healthy Nuclei (%)” value [3] was 80% and 72%, the “Population Hoechst High Intensity Objects (%)” value [3] was 0% and the “Population Membrane Permeable-Phenotype (%)” value [3] was 4% and 2%. The “Population Mitochondria Different-Phenotype (%)” value [3] was 1%, the “Population Mitotic Cells (%)” value [3] was 37% and 41% and the “Population Normal (%)” value [3] was 99%. The “Population Pyknosed Nuclei (%)” value [3] was 12% and 17%, the “Population Tubulin-Different-Phenotype (%)” value [3] was 7% and 3% and the “Total Cell Count” value [3] was 262 and 247. For the same compound, the “Population Apoptotic (%)” value [4] was 59% and 65%, the “Population Fragmented Nuclei (%)” value [4] was 20% and the “Population Healthy Nuclei (%)” value [4] was 60% and 66%. The “Population Hoechst High Intensity Objects (%)” value [4] was 0%, the “Population Membrane Permeable-Phenotype (%)” value [4] was 10% and 8% and the “Population Mitochondria Different-Phenotype (%)” value [4] was 0% and 1%. For the same compound, the “Population Mitotic Cells (%)” value [4] was 40% and 34%, the “Population Normal (%)” value [4] was 99% and 100% and the “Population Pyknosed Nuclei (%)” value [4] was 20% and 13%. The “Population Tubulin-Different-Phenotype (%)” value [4] was 27% and 23%, the “Total Cell Count” value [4] was 161 and 176 and the “Population Apoptotic (%)” value [5] was 60% and 59%. For the same compound, the “Population Fragmented Nuclei (%)” value [5] was 8% and 12%, the “Population Healthy Nuclei (%)” value [5] was 80% and 72% and the “Population Hoechst High Intensity Objects (%)” value [5] was 0%. For the same compound, the “Population Membrane Permeable-Phenotype (%)” value [5] was 5%, the “Population Mitochondria Different-Phenotype (%)” value [5] was 0% and the “Population Mitotic Cells (%)” value [5] was 39% and 40%. The “Population Normal (%)” value [5] was 100%, the “Population Pyknosed Nuclei (%)” value [5] was 10% and 15% and the “Population Tubulin-Different-Phenotype (%)” value [5] was 6% and 4%. The “Total Cell Count” value [5] was 258 and 245, the “Population Apoptotic (%)” value [6] was 66% and the “Population Fragmented Nuclei (%)” value [6] was 12% and 22%. The “Population Healthy Nuclei (%)” value [6] was 59%, the “Population Hoechst High Intensity Objects (%)” value [6] was 0% and the “Population Membrane Permeable-Phenotype (%)” value [6] was 7% and 4%. For the same compound, the “Population Mitochondria Different-Phenotype (%)” value [6] was 1%, the “Population Mitotic Cells (%)” value [6] was 33% and the “Population Normal (%)” value [6] was 100%. The “Population Pyknosed Nuclei (%)” value [6] was 27% and 17%, the “Population Tubulin-Different-Phenotype (%)” value [6] was 32% and 19% and the “Total Cell Count” value [6] was 140 and 170.
